From PubChem BioAssay
Kir21 block – inhibitors of mouse Kir2.1 inward-rectifier potassium channel; P35561; HEK293-Kir2.1, FluxOR thallium flux fluorescence; hits give low values; B-score at 10 µM; 310,000 compounds, 0.85% hits; AID 1672;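 active = fluorescence ratio B-score at or below minus 3 SD of library scores, with starting-brightness B-score within 2 SD, cut at about -4.2 in these data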;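 note: channel flux triggered by added potassium and thallium sulfate stimulus; B-score of peak minus minimum fluorescence over baseline after thallium stimulus; more negative B-score means stronger Kir2.1 block with less thallium influx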
TRPC4 inh – inhibitors of mouse TRPC4 channel; Q9QUQ5; HEK293 TRPC4beta/mu-opioid, DAMGO-evoked Fluo4 calcium flux; hits give low values; B-score at 10 µM; 300,000 compounds, 0.39% hits; AID 2247;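 active = B-score over 3 SD under the library average, no early fluorescence shift, positive overall ratio signal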
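Assay system: TRPC4beta/mu-opioid receptor HEK293 cell line; compound dosing: single concentration per test compound; detection: Fluo4 Ca2+ flux fluorescence; evaluation: per-well B score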
TRPC4 potent – TRPC4 (mouse) allosteric potentiation; Q9QUQ5; HEK293 TRPC4beta/mu-opioid, DAMGO EC20, Fluo-4 Ca2+ flux; hits give high values; B-score at 10 µM; 310,000 compounds, 0.42% hits;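 active = B-score of calcium response area above 5 SD of library B-scores, with initial fluorescence ratio within 5 SD of library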
TRPC6 inh – mouse TRPC6 channel inhibition | Q61143 | 310,000 compounds, 1.1% hits | HEK293-TRPC6, membrane potential dye, ACh-evoked depolarization; hits give low values | B-score at 10 µM;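 active = B-score under library mean minus 3 SD, initial fluorescence not abnormally high, positive integrated signal ratio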;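 note: B-score derived from integrated fluorescence ratio over the kinetic read; more negative B-score means stronger inhibition of depolarization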
TRPC4 agonist – TRPC4 (mouse) channel activation | Q9QUQ5 | HEK293 TRPC4beta/mu-opioid, Fluo4 calcium fluorescence; hits give high values | B-score at 10 µM | 310,000 compounds, 0.49% hits | AID 2237;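 active = B-score above 5 SD of library B-scores, and initial fluorescence ratio not above library mean plus 5 SD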;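 note: positive B-score marks a calcium rise read as TRPC4 activation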
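Assay system: HEK293 stable line with TRPC4beta plus mu-opioid receptor; schedule: 45 min room-temperature Fluo4 loading, 110 s read; technique: kinetic Fluo4 calcium fluorescence; evaluation: integrated baseline-normalised fluorescence ratio, converted to per-well B score; controls: buffer (low) and maximal DAMGO (high)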
TRPC6 activator – activates the mouse TRPC6 cation channel; Q61143; HEK293-TRPC6 membrane potential dye fluorescence; hits give high values; B-score at 10 µM; 310,000 compounds, 0.13% hits; AID 2550;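 active = B-score of the integrated fluorescence ratio above library mean plus 3 SD, and starting fluorescence ratio within library mean plus 5 SD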;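 note: higher score means more depolarization so channel activation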
Each line names hits and unclear results; the compound was inactive in the other large screens. Sampled rows, rich in hits. Any-hit rate of the full collection: about 2.9%.

CC(Oc1ccc(Cl)cc1Cl)C(=O)N(C)c1ccccc1 (configuration not stated)	Kir21 block -6.38
CCOc1ccc(/C=C2\SC(=O)N(CCNC(=O)C3COc4ccccc4O3)C2=O)cc1OC (configuration not stated)	none
COc1cc2c(cc1OC)C(c1ccccc1O)NCC2 (configuration not stated)	none
Cc1ccc(Cn2c(Cc3ccccc3)nc3ccccc32)cc1	TRPC4 inh -6
Cc1cc(NCC2CCCCC2)nc2ccccc12	none
COc1ccc(N2CC(NS(=O)(=O)c3cccnc3)CC2=O)cc1OC (configuration not stated)	none
CCN1CCN(C(c2cc3cccc(C)c3[nH]c2=O)c2nnnn2Cc2ccccc2)CC1 (configuration not stated)	TRPC4 agonist 76
Cc1cc(N2CCCCC2)nc(N)n1	TRPC4 agonist 80
CCOC(=O)C1CCCN(C(=O)CCCn2nnnc2CN2CCOCC2)C1 (configuration not stated)	TRPC4 potent 23
c1csc(-c2ccc3ccccc3n2)c1	none
COc1cc(CNC(C)(C)CO)cc(Br)c1OCc1ccc(Cl)cc1Cl	Kir21 block -10
Cc1ccc(S(=O)(=O)CCC(=O)OCC(=O)c2c(N)n(CC(C)C)c(=O)n(C)c2=O)cc1	none
Cc1cccc(C)c1-n1cccc1/C=C1\SC(=S)N(c2cccc(C(=O)O)c2)C1=O	TRPC4 inh -7
O=C(CCC(=O)N(CC(=O)NC1CCCC1)Cc1ccc2c(c1)OCO2)Nc1nccs1	none
CCCn1c(CNC(=O)c2cccs2)nc2ccccc21	none
CCn1ccnc1CNCc1cn(-c2cc(C)ccc2C)nc1-c1ccccc1	none
COc1ccc(C(C(=O)NC2CCCCC2)N(Cc2ccco2)C(=O)c2snc(C(N)=O)c2N)cc1 (configuration not stated)	none
O=C(O)c1cc(OCc2ccccc2)cc(OCc2ccccc2)c1	none
CC(c1ccon1)N(C)C(=O)CCc1nnc(C2(c3ccc(Cl)cc3)CCC2)o1 (configuration not stated)	Kir21 block -4.9
O=C(NCCN1CCOCC1)c1cc2sccc2n1Cc1ccc(Cl)cc1	none
COc1ccc(C(=O)Nc2nnc(S(=O)(=O)Cc3ccccc3)s2)cc1	none
CCc1ccc(C(=O)NNC(=O)c2ccc3c(=O)n4c(nc3c2)CCC4)cc1	none
COc1ccc(Nc2c3c(nc4ccccc24)CCC3)c(OC)c1	TRPC4 inh -5
CN(C)CCCOC(=O)c1sc2ccccc2c1Cl	Kir21 block -7.3
CCCN1C(=O)/C(=C/c2c(N3CCNC(=O)C3CC(=O)OCC)nc3c(C)cccn3c2=O)SC1=S (configuration not stated)	TRPC6 activator 27
CN1CCC(Oc2ccc(Sc3ccccc3)cc2)CC1	Kir21 block -7.5
CC(=O)NCCC(=O)N1CCc2c([nH]c3ccccc23)C1c1cccc(C)c1 (configuration not stated)	none
Cc1ccc(OCC(=O)NNC(=S)NC(=O)c2cccs2)c(C)c1	TRPC4 agonist 66
Cc1ccc(S(=O)(=O)c2c(C(=O)c3ccccc3)cnc3cc4c(cc23)OCCO4)cc1	TRPC4 potent 18
CN(Cc1ccccc1)CC(O)COc1ccc(CNCc2ccc(Cl)s2)cc1 (configuration not stated)	Kir21 block -12.3
CC1=NN(C(=O)COc2ccc(C)c(C)c2)C(O)(c2ccc(Cl)cc2)C1 (configuration not stated)	TRPC4 potent 22
CCn1c(CCNC(=O)c2ccco2)nc2ccccc21	none
COc1ccc(C2NC(=O)NC(C)=C2C(=O)OC2CCCCC2)cc1OC (configuration not stated)	none
CCSC1=N/C(=C\c2ccc(OC)cc2)C(=O)N1	TRPC4 potent 86
CCc1ccc(S(=O)(=O)/N=C2\C=C(Nc3cccc(C(=O)O)c3)C(=O)c3ccccc32)cc1	TRPC4 inh -8
O=C1Nc2cc(C(=O)NCCCN3CCOCC3)ccc2S/C1=C/c1ccccc1F	TRPC4 inh -6
Cc1nn(-c2ccc(N3CCCCC3)nn2)c(C)c1CCC(=O)Nc1ccccc1F	none
CC(=O)C1=C(O)C(=O)N(c2ccc(S(N)(=O)=O)cc2)C1c1cccc([N+](=O)[O-])c1 (configuration not stated)	none
c1ccc(Nc2nc(N3CCCC3)nc(N3CCOCC3)n2)cc1	none
Cc1ccc(Cn2c(CN3CC(C)OC(C)C3)nc3c2c(=O)[nH]c(=O)n3C)cc1 (configuration not stated)	none
Oc1ccc(-c2csc(-c3ccccc3)n2)cc1O	TRPC4 inh -6
C=CCc1cc(Cl)ccc1OCCCn1ccnc1	TRPC4 potent 19
CCCCN(CC)CCCNC(=O)CC1Oc2ccccc2NC1=O (configuration not stated)	TRPC4 agonist 56
CCCCCCc1c(O)nc(SCC(=O)O)[nH]c1=O	none
CCN1CCN(C(c2cccs2)C(C)NC(=S)Nc2cc(C)ccc2C)CC1 (configuration not stated)	Kir21 block -5.5
CC12CC3CC(C)(C1)CC(C(=O)N1CCCC1)(C3)C2	TRPC4 inh -6
CCOc1ccccc1O[C@H](c1ccccc1)[C@H]1CNCCO1	TRPC4 agonist 161
CC(NC(=O)c1ccc(Br)cc1Br)c1ccccc1 (configuration not stated)	none
O=C(Oc1ccc(Br)cc1C(=S)N1CCOCC1)c1ccc(F)cc1	none
O=C(CNCC1CCCCC1)Nc1ccc(OC(F)(F)F)cc1	TRPC4 agonist 43
COc1ccccc1Cn1c(C(C)C)nc2ccccc21	Kir21 block -5
CC(C)[C@H](NC(=O)N1CCn2c1nc1ccccc12)C(=O)NCc1ccco1	none
Cc1cccc(NCC(=O)N/N=C\c2ccccn2)c1	none
C/[N+]([O-])=C\c1cccc(OCCN2CCN(c3ncc(C(F)(F)F)cc3Cl)CC2)c1	TRPC4 potent 12
CC(C)Oc1ccc(CSC(=N)N)cc1	none
CCc1cc(C(=O)Nc2cc(Cl)ccc2N2CCN(C)CC2)sc1C	none
COc1ccc(CCn2c(N)c(C#N)c3nc4ccccc4nc32)cc1OC	TRPC4 inh -6
Oc1ccc(-c2csc(-c3cccnc3)n2)cc1O	none
CSc1ccccc1C(=O)NCC(c1ccco1)N(C)C (configuration not stated)	none
Clc1ccc(OCCCNCc2ccccc2)c(Br)c1	Kir21 block -16
